# Experimental data as given in ChEMBL document CHEMBL1131102, “A new series of highly potent growth hormone-releasing peptides derived from ipamorelin” (J Med Chem, 1998).
# pEC50: −log10 of the molar value. “And” between values parts separate entries of the source, which are not always exact repeats. Equal entries are not always repeated. Non-standard residues stand in square brackets, D forms with d. Residues, ends and D or L forms follow the SMILES beside them. d2Nal = N[C@H](Cc1ccc2ccccc2c1)C(=O)O; 3Amb = NCc1cccc(C(=O)O)c1; Aib = CC(C)(N)C(=O)O
# Tests used:
# [1] = organism: Sus scrofa; assay: (§1) Compound was tested for GH-releasing potency against female Danish slaughter swine.; format: functional
# Summary of the method: (§2)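 Swine with jugular catheters received single iv injections in increasing doses (range 0.03–500 nmol/kg), five doses per experiment at 24-h intervals. Vehicle was phosphate/citrate buffer diluted in saline with 0.5% porcine serum albumin. Blood was sampled from 1 h before to 3 h after dosing; pGH by ELISA. Basal-adjusted Cmax was fitted (Hill or Michaelis–Menten) for ED50; six swine.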
# [2] = organism: Rattus norvegicus; assay: Tested in vitro for GH-releasing potency against rat pituitary cells.; format: functional; details: Pituitary gland cell
# Summary of the method: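 Rat pituitaries were trypsin-dispersed into single cells and cultured 3 days, then washed and stimulated 15 min with secretagogue. Supernatant GH was measured by rat GH SPA. EC50 came from a Hill fit of release above basal; Emax as % of GHRP-6 maximum. Mean ± SEM of 1–5 experiments.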
# [3] = test system: Rattus norvegicus; assay: Tested in vivo for GH-releasing potency against anesthetized female rats; format: functional
# Summary of the method: (§3)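 Male or female rats (250 ± 25 g) were anesthetized with pentobarbital ip (50 mg/mL, 1.2 mL/kg). After 15 min, orbital blood was taken, then compound was given as an iv tail-vein bolus (2 mL/kg) and blood sampled again at 10 min. Rat GH was assayed in heparinized plasma. At least five doses, six rats per dose. ED50 by Hill fit; Emax as % of GHRP-6.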
# [4] = test system: Rattus norvegicus; assay: Compound was tested in vivo for GH-releasing potency against anesthetized female rats; format: functional; summary of the method: as §3
# [5] = test system: Rattus norvegicus; assay: (§4) Tested in vivo for GH-releasing potency against anesthetized male rats; format: functional; set-up: unit not given here; summary of the method: as §3
# [6] = test system: Rattus norvegicus; assay: as §4; format: functional; summary of the method: as §3
# [7] = test system: Canis familiaris; assay: Basal GH release was measured after 2.7 mg/kg po administration into Beagle dogs; format: functional, Canis lupus familiaris
# Summary of the method: (§5)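 Fasted (overnight) Beagle dogs were given compound in citrate/phosphate buffer, pH 5.0, either as a 0.5 mg/kg iv bolus in a hind-leg vein or by po gavage (2.7 or 1.8 mg/kg). Iv and po dosing were separated by a 1-week washout. EDTA blood was drawn from a front-leg vein at intervals up to 6 h. Plasma GH was measured by porcine GH ELISA.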
# [8] = test system: Canis familiaris; assay: Basal GH release was measured after 0.5 mg/kg iv administration into Beagle dogs; format: functional, Canis lupus familiaris; summary of the method: as §5
# [9] = Oral bioavailability in dog (Beagle); format: ADME, organism-based, Canis lupus familiaris; details: in vivo
# Summary of the method: (§6)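 Fasted (overnight) male and female Beagle dogs; dosed po by gavage (2.7 or 1.8 mg/kg) and iv as a hind-leg-vein bolus (0.5 mg/kg), with a 1-week washout between routes. Vehicle was citrate/phosphate buffer, pH 5.0. EDTA blood was drawn from a front-leg vein up to 6 h. Plasma compound was measured by HPLC-UV after solid-phase extraction. AUC(0–6 h); f = AUCpo·doseiv/(AUCiv·dosepo).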
# [10] = test system: Canis familiaris; assay: Basal GH release was measured after 1.8 mg/kg po administration into Beagle dogs; format: functional, Canis lupus familiaris; summary of the method: as §5
# [11] = test system: Canis familiaris; assay: Area under curve was measured after po administration into Beagle dog; format: ADME, organism-based, Canis lupus familiaris; details: in vivo; summary of the method: as §6
# [12] = test system: Canis familiaris; assay: Area under curve was measured after iv administration into Beagle dog; format: ADME, organism-based, Canis lupus familiaris; details: in vivo; summary of the method: as §6
# [13] = organism: Sus scrofa; assay: as §1; format: functional, organism-based; summary of the method: as §2
# [14] = Rattus norvegicus, read-out: Emax
SMILES,pEC50 [2],Emax [2] [%],ED50 [5],further results
C[C@H](NC(=O)[C@@H](Cc1c[nH]c2ccccc12)NC(=O)[C@@H](N)Cc1c[nH]cn1)C(=O)N[C@@H](Cc1c[nH]c2ccccc12)C(=O)N[C@H](Cc1ccccc1)C(=O)N[C@@H](CCCCN)C(N)=O (H-H[dW]AW[dF]K-NH2),8.66,100,,ED50 [1]: 0.0039 µmol/kg; Emax [1]: 100%; Emax [3]: 60% and 100%
CN(C(=O)[C@@H](Cc1ccc2ccccc2c1)N(C)C(=O)c1cccc(CN)c1)[C@@H](CO)Cc1ccccc1,6.58,75,,ED50 [4]: > 1000 nmol/kg
NCCCC[C@H](NC(=O)[C@@H](Cc1ccccc1)NC(=O)[C@@H](Cc1ccc2ccccc2c1)NC(=O)c1ccccc1CN)C(N)=O,7.07,60,,
NCCCC[C@H](NC(=O)[C@@H](Cc1ccccc1)NC(=O)[C@@H](Cc1ccc2ccccc2c1)NC(=O)c1cccc(CN)c1)C(N)=O (H-[3Amb][d2Nal][dF]K-NH2),,85,>4800,
CN(C(=O)[C@H](Cc1c[nH]cn1)NC(=O)C(C)(C)N)[C@H](Cc1ccc2ccccc2c1)C(=O)N(C)[C@H](Cc1ccccc1)C(=O)N[C@@H](CCCCN)C(N)=O,8.82,85,,ED50 [4]: 14 nmol/kg
NCCCC[C@H](NC(=O)[C@@H](Cc1ccccc1)NC(=O)[C@@H](Cc1ccc2ccccc2c1)NC(=O)c1ccc(CN)cc1)C(N)=O,6.96,50,,
CN(C(=O)[C@@H](Cc1ccc2ccccc2c1)NC(=O)c1cccc(CN)c1)[C@H](Cc1ccccc1)C(N)=O,6.77,85,,ED50 [4]: > 1000 nmol/kg
CNCc1cccc(C(=O)N[C@H](Cc2ccc3ccccc3c2)C(=O)N[C@H](Cc2ccccc2)C(=O)N[C@@H](CCCCN)C(N)=O)c1,8.00,85,65,Emax [6]: 30%
CNC(=O)[C@@H](Cc1ccccc1)N(C)C(=O)[C@@H](Cc1ccc2ccccc2c1)N(C)C(=O)c1cccc(CN)c1,7.40,110,,
CC(C)(N)C(=O)N[C@@H](Cc1c[nH]cn1)C(=O)N[C@H](Cc1ccc2ccccc2c1)C(=O)N[C@H](Cc1ccccc1)C(=O)N[C@@H](CCCCN)C(N)=O [IPAMORELIN] (H-[Aib]H[d2Nal][dF]K-NH2),8.89,85,85,Basal GH [7]: 5.4 ng/mL; ED50 [1]: 0.0023 µmol/kg; Emax [1]: 88%; Basal GH [8]: 1.6 ng/mL; bioavailability [9]: 4%; Emax [6]: 120%
CN(C(=O)c1cccc(CN)c1)[C@H](Cc1ccc2ccccc2c1)C(=O)N(C)[C@H](Cc1ccccc1)C(=O)N[C@@H](CCCCN)C(N)=O,8.30,80,,"ED50 [4]: 146 nmol/kg; Emax [3, 14]: 100%"
CN(C(=O)[C@@H](Cc1ccc2ccccc2c1)NC(=O)c1cccc(CN)c1)[C@H](Cc1ccccc1)C(=O)N[C@@H](CCCCN)C(N)=O,9.30,80,80,Basal GH [10]: 1.2 ng/mL; Emax [1]: 70%; AUC [11]: 48 ng·h/mL; AUC [12]: 137 ng·h/mL; Basal GH [8]: 1.2 ng/mL; bioavailability [9]: 10%; ED50 [13]: 2 nM/kg; Emax [6]: 90%
CN(C(=O)c1cccc(CN)c1)[C@H](Cc1ccc2ccccc2c1)C(=O)N(C)[C@H](Cc1ccccc1)C(N)=O,6.94,85,,
CNC(=O)[C@@H](Cc1ccccc1)N(C)C(=O)[C@@H](Cc1ccc2ccccc2c1)N(C)C(=O)[C@H](Cc1c[nH]cn1)NC(=O)C(C)(C)N,8.42,110,,
C[C@H](NC(=O)[C@@H](Cc1ccc2ccccc2c1)NC(=O)[C@@H](C)N)C(=O)N[C@@H](Cc1c[nH]c2ccccc12)C(=O)N[C@H](Cc1ccccc1)C(=O)N[C@@H](CCCCN)C(N)=O [PRALMORELIN] (H-[dA][d2Nal]AW[dF]K-NH2),8.74,85,,"ED50 [1]: 0.0006 µmol/kg; Emax [1]: 75%; Emax [3]: 90%; Emax [3, 14]: 100%"
CN(C(=O)[C@@H](Cc1ccc2ccccc2c1)NC(=O)[C@H](Cc1c[nH]cn1)NC(=O)C(C)(C)N)[C@H](Cc1ccccc1)C(=O)N[C@@H](CCCCN)C(N)=O,8.70,100,1.8,Emax [6]: 90%
